Measurements as given in article PMC9157599 (Materials Today Bio, 2022).
Numbered stars: 1 amine (or outer) side, 2 acyl side, 3 side chain; on linkers, the order of the positions; unused ones are H or OH. Square brackets hold non-standard residues; d marks the D form. Peptide text beside a SMILES is read from it. * marks the point of attachment. DAMPA = CN(Cc1cnc2nc(N)nc(N)c2n1)c1ccc(C(=O)*)cc1; γGlu = O=C(O)[C@H](CCC(=O)[*:2])N[*:1]

Legend:
RA-FLS [1] = experiment: Wound-healing; assay type: cell-based; conditions: 100 μM, 48 h culture then scratch, n = 6
Summary of the method: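 RA-FLS were serum-starved 12 h, mixed with hydrogels (formed from 100 μM peptide) or MTX solution (100 μM), and cultured 48 h. Monolayers were then scratched. Migration rate was calculated from healed area after a further 12 and 24 h, n = 6.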

RA-FLS [2] = experiment: Transwell invasion assay; assay type: cell-based; conditions: transwell with Matrigel, 100 μM, 24 h, n = 6
Summary of the method: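 RA-FLS were serum-starved 12 h and mixed with hydrogels or MTX solution (100 μM). They were seeded in the upper transwell chamber in serum-free medium with 12.5% Matrigel, with 20% FBS medium below as chemoattractant. After 24 h, invaded cells were stained with 2% crystal violet and counted microscopically, n = 6.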

AIA mice [3] = experiment: Therapeutic effect in adjuvant-induced arthritis; assay type: in vivo, C57BL/6 mice; conditions: n = 5; for paw swelling after 4 weeks of treatment: 20 μL intra-articular, both knees, twice a week for 4 weeks; for clinical score: dynamic, up to 28 days; for skin temperature of hind paws: infrared camera, 28th day after administration
Summary of the method: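 Male C57BL/6 AIA mice (CFA s.c. in the fore underarm; IFA into both hind pads a week later; treatment after one further week) were randomised to groups of n = 5. Dosing was 20 μL intra-articular into both knees twice weekly for 4 weeks. Arthritis was scored clinically, joint diameter was measured weekly by vernier caliper, and hind-paw skin temperature was recorded by infrared camera on day 28.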

AIA mice [4] = experiment: Immunofluorescence staining of synovial tissues of AIA mice; assay type: in vivo, C57BL/6 mice; conditions: for fluorescence signal of iNOS (M1 macrophages) in synovial tissues: n = 3; for synovial pannus / neovascularization (CD31 expression): n = 3 (Fig. 6c, Figure S14)
Summary of the method: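 AIA was induced in male C57BL/6 mice with CFA s.c., followed a week later by IFA into the hind pads. Knees received 20 μL intra-articular treatment twice weekly for 4 weeks. Knee joint sections were stained overnight at 4 °C with antibodies to CD31, F4/80, CD206 or iNOS (1:300), then Alexa Fluor 488 or Cy3 secondaries (1:8000, 2 h, room temperature) and DAPI. Imaging was by fluorescence microscopy, n = 3.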

[5] = system: M1 macrophages (LPS-induced RAW264.7); experiment: RT-qPCR of M1 markers in LPS-induced RAW264.7; assay type: cell-based, Mice; conditions: 100 μM, 24 h, compared to control group (LPS), n = 3
Summary of the method: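 RAW264.7 cells were polarised to M1 with 1% w/v LPS medium for 24 h, then treated with test compound or hydrogel (100 μM) for 24 h. Total RNA was extracted with TRIzol, and iNOS, IL-6 and TNF-α mRNA were quantified by RT-qPCR.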

AIA mice [6] = experiment: Histology and immunohistochemistry of knee joints of AIA mice; assay type: in vivo, C57BL/6 mice; conditions: day 28
Summary of the method: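 Male 8-week C57BL/6 mice received CFA (1% w/v) s.c. in the fore underarm, then the same dose of IFA into both hind pads a week later. One week on, 20 μL test hydrogel or PBS was given intra-articularly into both knees twice weekly for 4 weeks (n = 5). On day 28 knees were fixed in 4% paraformaldehyde, EDTA-decalcified 30 days, stained H&E and safranin-O/fast green, and Mankin-scored.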

RAW264.7 cells = experiment: Immunofluorescence staining of iNOS and CD206 on RAW264.7; assay type: cell-based, Mice; conditions: 100 μM, 24 h
Summary of the method: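 RAW264.7 cells were polarised with 1% w/v LPS-containing medium for 24 h, then exposed to test compound or hydrogel (100 μM) for another 24 h. Cells were immunostained for iNOS (M1) and CD206 (M2) and imaged by fluorescence.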

RA-FLS [7] = experiment: Live/dead staining, RA-FLS; assay type: cell-based; conditions: 100 μM, 48 h, Calcein AM/PI
HUVEC = experiment: Live/dead staining, HUVEC; assay type: cell-based, human; conditions: 100 μM, 48 h, Calcein AM/PI; MTX-loaded compared to MTX-GFFY and free MTX groups
Summary of the method: (§1)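 Cells were exposed to hydrogels or free MTX (100 μM) for 48 h, stained with Calcein AM (live) and propidium iodide (dead), and imaged by fluorescence microscopy.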

L929 = experiment: Live/dead staining, L929; assay type: cell-based, mouse; conditions: 100 μM, 48 h, Calcein AM/PI; MTX-loaded compared to MTX-GFFY and free MTX groups
Summary of the method: as §1

[8] = system: RA synovial fibroblast (RA-FLS); experiment: MTT cell viability, RA-FLS; assay type: cell-based; conditions: 48 h
Summary of the method: (§2)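 Cells were seeded at 10^4 per well and exposed for 48 h to test compound or hydrogel at 200, 100, 50, 10, 5 or 0 μM. Viability was read by MTT absorbance at 490 nm.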

AIA mice [9] = experiment: Serum inflammatory cytokines in AIA mice; assay type: in vivo, C57BL/6 mice; conditions: compared to PBS group, without statistical difference, n = 3 (Figure S13)
proteinase K = proteinase K (Parengyodontium album, UniProt P06873); experiment: Biostability of hydrogels exposed to proteinase K; assay type: in vitro ADME; conditions: for change of HPLC peak after addition of proteinase K: 37 °C, HPLC spectra (Fig. 1e)
Sequence of proteinase K (P06873 106-384, species assumed): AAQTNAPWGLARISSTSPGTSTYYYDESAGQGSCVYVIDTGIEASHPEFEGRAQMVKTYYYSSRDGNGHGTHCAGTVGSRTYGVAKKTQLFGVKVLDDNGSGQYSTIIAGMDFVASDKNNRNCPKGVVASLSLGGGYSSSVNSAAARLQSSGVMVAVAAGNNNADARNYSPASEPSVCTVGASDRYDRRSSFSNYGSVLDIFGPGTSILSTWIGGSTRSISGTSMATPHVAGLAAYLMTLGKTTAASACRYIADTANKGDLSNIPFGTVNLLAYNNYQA
Summary of the method: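 Peptide (1 mg in 5 mL PBS) incubated at 37 °C with proteinase K (3.2 units/mL). Aliquots were taken at each time point and analysed by reverse-phase HPLC on a C18 column, eluting with MeOH and water (each with 0.05% TFA).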

[10] = system: human umbilical vein endothelial cell (HUVEC); experiment: MTT cell viability, HUVEC; assay type: cell-based; conditions: 5-200 μM, 48 h, n = 3
Summary of the method: as §2

[11] = Gelation by heating-cooling and recovery after injection; assay type: physicochemical
Summary of the method: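 Gels were formed by dissolving peptide in PBS/Na2CO3 (pH 7.4), heating 30 s (flame or 100 °C water bath), then cooling at room temperature. Samples went onto the rheometer right after gelation: 40 mm parallel plates, 500 μm gap, frequency sweep 0.1–100 rad/s at 1% strain. Gel was measured before and after injection.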

mouse fibroblast (L929) = experiment: MTT cell viability, L929; assay type: cell-based; conditions: 5-200 μM, 48 h, n = 3
Summary of the method: as §2

[12] = system: M1 macrophages (LPS-induced RAW264.7); experiment: Western blot of M1 markers in RAW264.7; assay type: cell-based, Mice; conditions: 100 μM, 24 h, compared to control group (LPS), n = 3
Summary of the method: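 RAW264.7 cells were polarised with […] LPS for 24 h, then treated with test compound or hydrogel (100 μM) for 24 h. Lysate protein was quantified by Bradford assay, run on 10% SDS-PAGE and transferred to PVDF. Membranes were probed overnight at 4 °C for iNOS, IL-6 and TNF-α, then secondary antibody for 120 min at room temperature. Detection was by chemiluminescence, with tubulin reference and densitometry, n = 3.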

[13] = hydrogel exposed to proteinase K at 37 °C, images (Figure S8)

Row | SMILES | wound-healing rate at 24 h (RA-FLS [1]) [%] | RA-FLS invasion into the lower chamber (cell numbers) (RA-FLS [2]) | paw swelling after 4 weeks of treatment (AIA mice [3]) | clinical score (AIA mice [3]) | skin temperature of hind paws (AIA mice [3]) | fluorescence signal of iNOS (M1 macrophages) in synovial tissues (AIA mice [4]) | synovial pannus / neovascularization (CD31 expression) (AIA mice [4]) | relative gene expression of M1 markers (IL-6, TNF-α, iNOS) [5] | synovial hyperplasia and joint structure (H&E staining) (AIA mice [6]) | expression of iNOS (M1 marker) in RAW264.7 cells (RAW264.7 cells) | change of HPLC peak after addition of proteinase K (proteinase K) | also measured
1 | CN(Cc1cnc2nc(N)nc(N)c2n1)c1ccc(C(=O)N[C@@H](CCC(=O)O)C(=O)O)cc1 [MTX, methotrexate, reference compound] | 100 | inhibited approximately half | paw swelling was alleviated | gradually decreased | below 33 °C | significantly decreased | lowest among all treatment groups | not obvious | synovial evasion was inhibited | significantly decreased |  | wound-healing rate at 12 h (RA-FLS [1]; 12 h): 50%
2 | CN(Cc1cnc2nc(N)nc(N)c2n1)c1ccc(C(=O)N[C@@H](CCC(=O)NCC(=O)N[C@H](Cc2ccccc2)C(=O)N[C@H](Cc2ccccc2)C(=O)N[C@H](Cc2ccc(O)cc2)C(=O)O)C(=O)O)cc1 [MTX-G^DF^DF^DY] ({DAMPA-γGlu}-G[dF][dF][dY]-OH) | 40 | obviously decreased | effectively relieved paw swelling | lowest among all groups |  | lowest | lowest among all treatment groups | all marker genes of M1 macrophages were significantly down-regulated | knee joint structure was well protected | strongest inhibitory effect | had no obvious change | live/dead staining, RA-FLS (RA-FLS [7]): significantly enhanced the ratio of dead cells/live cells; live/dead staining, HUVEC (HUVEC): less L929 and HUVEC cells were dead; live/dead staining, L929 (L929): less L929 and HUVEC cells were dead; effect on RA-FLS proliferation at 50 μM ([8]; 50 μM): significantly inhibited RA-FLS proliferation; level of serum IL-6 (AIA mice [9]): slightly lower; level of serum TNF-α (AIA mice [9]): slightly lower; time hydrogel was stable in vitro (proteinase K; [13]): approximately 5 days; effect on cell proliferation / cytotoxicity, HUVEC [10]: reduced the cytotoxicity; time until hydrogel became stable (dynamic gelation process) ([11]; 10.317 mM (1 wt%) peptide in PBS, heating-cooling process (Figure S3)): ≤ 2 min; time to return to gel after injection ([11]; rheology before and after injection (Fig. 1d)): 5 min; IL-6 expression level in synovial tissue (immunohistochemistry) (AIA mice [6]): decreased to a similar level to normal group; effect on cell proliferation / cytotoxicity, L929 (mouse fibroblast (L929)): reduced the cytotoxicity; expression of M1 macrophage related proteins (iNOS, IL-6, TNF-α) [12]: best inhibitory effect
3 | CN(Cc1cnc2nc(N)nc(N)c2n1)c1ccc(C(=O)N[C@@H](CCC(=O)NCC(=O)N[C@@H](Cc2ccccc2)C(=O)N[C@@H](Cc2ccccc2)C(=O)N[C@@H](Cc2ccc(O)cc2)C(=O)O)C(=O)O)cc1 [MTX-GFFY] ({DAMPA-γGlu}-GFFY-OH) | 50 | obviously decreased | paw swelling was alleviated |  | below 33 °C | significantly decreased |  |  | synovial evasion was inhibited |  | gradually decreased | effect on RA-FLS at 100 μM ([8]; 100 μM): mild effects; time after which hydrogel became flowable (proteinase K; [13]): 1 days
